Screens deposited in PubChem by The Scripps Research Institute Molecular Screening Center.
In the library only some 2.9% were active in any assay of this set; here they are far more common.
HTR1A agonist – agonists of human 5-HT1a serotonin receptor; CHO 5-HT1a Ga15 NFAT-bla reporter, FRET ratio; 0% basal, 100% maximal reference agonist; activation, % at 10 µM; 0.56% of 65,000 active; P08908;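 active means activation above the screen-wide mean activation plus 3 SD, cut at about 19% in these data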;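 further: 0% = DMSO wells and 100% = 5-CT at EC100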
S1P1 ag pot – agonists and agonism potentiators of human S1P1 receptor. P21453. S1P1 CRE-bla cells, forskolin, beta-lactamase FRET, potentiator mode; S1P1 agonist co-added at EC20, 2 nM; 100% = saturating reference agonist, 0% = basal. activation, % at 9.5 µM. 0.57% of 56,000 active. AID 449;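 active means activation above a cutoff set at the mean activation of all tested compounds plus 3 SD, cut at about 54% in these data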;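 further: forskolin at 4 µM as EC80 and the EC20 agonist is SEW2871; 100% = SEW2871 at its EC100 plus forskolin at EC80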
Target sequence (P21453 whole entry, looked up): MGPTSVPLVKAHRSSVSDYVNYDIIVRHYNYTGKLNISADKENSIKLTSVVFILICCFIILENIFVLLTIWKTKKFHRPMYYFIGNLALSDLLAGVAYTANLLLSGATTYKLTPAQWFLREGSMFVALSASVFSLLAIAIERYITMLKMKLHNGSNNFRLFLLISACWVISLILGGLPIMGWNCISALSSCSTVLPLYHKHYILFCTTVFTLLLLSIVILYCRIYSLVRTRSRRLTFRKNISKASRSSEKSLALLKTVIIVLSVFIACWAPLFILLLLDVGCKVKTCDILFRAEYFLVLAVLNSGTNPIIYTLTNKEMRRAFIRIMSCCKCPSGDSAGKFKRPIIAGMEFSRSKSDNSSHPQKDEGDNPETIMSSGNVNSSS
S1P3 ag – S1P3 (human) receptor agonism | activation, % at 4.5 µM | 0.1% of 60,000 active | S1P3 NFAT-BLA reporter cells, FRET ratio; relative to 1 µM S1P, basal subtracted | AID 373 | Q99500;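 active means activation above the screen-wide mean plus 3 SD, cut at about 4.5% in these data, passing the limit was not always enough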
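material = human S1P3 NFAT-BLA reporter CHO cells | schedule = 4 h compound at 37 °C, 2 h substrate at RT | measured by = fluorescent BLA substrate, ex 405 nm, em 460/535 nm ratio | controls = 1 µM S1P reference | replication = primary once, confirmation triplicate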
HTR1E agonist – activates the human 5-HT1E serotonin receptor. P28566. CHO 5-HT1E Ga15 NFAT-bla reporter, FRET; 0% DMSO wells, 100% control agonist wells. activation, % at 6 µM. 0.69% of 65,000 active. AID 574;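 active means activation above a set limit, the screen-wide mean activation plus 3 SD, cut at about 8.5% in these data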;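 further: 100% = positive control agonist at 1 µM giving full maximal response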
5-HT1A blocker – 5-HT1a (human) receptor antagonism. P08908. CHO 5-HT1a Ga15 NFAT-bla reporter, antagonist mode. inhibition, % at 10 µM. 0.68% of 62,000 active. AID 612;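 active means inhibition above the mean of all tested compounds plus 3 SD, cut at about 43% in these data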;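 further: receptor stimulated by 5-CT agonist at 100 nM near EC80; beta-lactamase reporter measured by ratiometric fluorescence of a cleavable substrate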
HTR1E antagonist – antagonists of human 5-HT1E serotonin receptor; CHO 5-HT1E Ga15 NFAT-bla reporter, FRET, antagonist; inhibition, % at 6 µM; 0.99% of 65,000 active; AID 571;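 active means inhibition above a set limit, the mean inhibition across every tested compound plus 3 SD, cut at about 29% in these data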;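 further: signal is the 460 over 535 nm emission ratio of beta-lactamase substrate; 0% = agonist plus DMSO wells and 100% = wells without agonist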
Numbers without * were called inactive; · = no result given.

SMILES | HTR1A agonist | S1P1 ag pot | S1P3 ag | HTR1E agonist | 5-HT1A blocker | HTR1E antagonist
COc1ccc(Br)cc1C1N2CC3(C)CN1CC(C)(C2)C3=O (configuration not stated) | -2.0 | · | · | 1.9 | -4.0 | 3.6
CCC(C)C1C(C#N)=C(N)Oc2n[nH]c(C)c21 (configuration not stated) | -0.7 | 29.0 | 0.0 | -0.5 | 14.5 | 39.0*
CCOC(=O)CCS(=O)(=O)c1nc(-c2ccccc2)cc(C(F)(F)F)n1 | -0.2 | · | -1.3 | 1.4 | 86.3* | 54.3*
O=C(c1ccco1)N(CCCN1CCOCC1)c1nc(-c2ccc(Cl)cc2)cs1 | -3.1 | 10.9 | -1.7 | -0.7 | 47.6* | 11.7
COCCn1c(N)c(C(=O)NCc2cccs2)c2nc3ccccc3nc21 | 10.7 | -45.0 | 2.7 | 2.0 | -23.0 | 13.2
O=C(Nc1cccc2nsnc12)C1CC(=O)N(c2ccccc2)C1 (configuration not stated) | -0.2 | 3.9 | -1.1 | -0.2 | 5.9 | 7.1
COc1ccccc1-c1cc(C(=O)Nc2ccccc2SC)no1 | -3.3 | 94.3* | -0.5 | 0.4 | -1.0 | -0.4
CCc1c(C(=O)Nc2ccc(S(=O)(=O)N3CCOCC3)cc2)csc1C | 1.7 | 4.6 | -1.4 | -0.1 | -16.1 | 3.0
Cc1noc(C)c1CSc1nc2ccccc2[nH]1 | 67.0* | -4.9 | 0.7 | -1.2 | -2.3 | 13.7
Nc1nc(-c2ccccc2)cc(-c2ccccc2O)n1 | -1.2 | -39.3 | 0.4 | 0.2 | 57.2* | -3.0
Cc1cnc(C(=O)Nc2cccc3cccnc23)cn1 | 2.9 | -6.3 | -0.2 | -0.5 | -4.7 | -0.2
CCOCc1nc(N)[nH]c(=O)c1Cc1ccc(OC(C)C)cc1 | -2.4 | 5.6 | -3.5 | -1.0 | · | -13.3
CC(C)Oc1ccccc1C1CC(=O)Nc2cc3c(cc21)OCO3 (configuration not stated) | -2.5 | -22.8 | 2.3 | 1.4 | 53.9* | 61.4*
CCC(=O)N1CCc2cc(OC)c(OC)cc2C1COc1ccc(C(=O)OC)cc1 (configuration not stated) | 1.1 | · | · | -1.0 | 18.1 | 37.4*
COc1ccccc1C(c1nnnn1Cc1ccccc1)N1CCN(c2nc3ccccc3s2)CC1 (configuration not stated) | 2.5 | 3.6 | -1.4 | 1.1 | 44.4* | -8.7
CC(C)c1ccccc1OCCNS(C)(=O)=O | -2.2 | -34.4 | -1.5 | -0.8 | 7.7 | 0.6
Cc1cccc(NC(=O)C2CCCN(C(=O)Nc3ccccc3)C2)c1C (configuration not stated) | -0.5 | 0.7 | -0.5 | 87.7* | -0.1 | 5.5
O=C(O)c1ccc2c(c1)C(=O)N(c1cc(C(=O)O)ccc1Br)C2=O | -1.0 | 1.2 | -0.6 | 0.2 | 7.7 | -10.4
O=C(Nc1ccc(N2C(=O)C3C4C=CC(C4)C3C2=O)cc1)Nc1cccnc1 (configuration not stated) | -4.9 | -20.9 | -0.7 | -1.3 | -10.8 | -3.3
CC(C)c1cc(C(=O)N2CCN(C(c3ccccc3)c3ccccc3)CC2)no1 | 1.6 | 75.6* | -0.2 | 0.4 | -10.0 | 2.6
CC(C)(C)C1CCC2(CC1)C(C#N)=C(SCC(=O)Nc1ccccc1)NC(=O)C2C#N (configuration not stated) | 9.0 | 79.3* | -3.6 | 0.8 | · | 8.3
COc1cc(CC(=O)Nc2ccc(S(=O)(=O)N(C)C)cc2)cc(OC)c1OC | -6.5 | -22.0 | -0.8 | 0.8 | 3.2 | -13.3
COc1ccc(C2=CC(c3ccc(Cl)cc3)n3cnnc3N2)cc1OC (configuration not stated) | -6.8 | · | · | -0.8 | 40.4 | 34.5*
CC(C)OC(=O)CSc1nnc(-c2cccnc2)n1N | 0.5 | 7.5 | -0.2 | -1.1 | 9.8 | 29.2*
Cc1ccccc1OCCNC(=O)CNC(=O)c1ccccc1O | 0.6 | · | -0.7 | -0.2 | 4.3 | -7.8
SMILES | HTR1A agonist | S1P1 ag pot | S1P3 ag | HTR1E agonist | 5-HT1A blocker | HTR1E antagonist
COc1cccc(C(=O)Nc2cc(C)c3c(=O)oc4ccccc4c3n2)c1 | 24.7* | -4.6 | -1.2 | -0.7 | -11.7 | 1.6
O=c1c(/C=N/O)c(Nc2ccccc2)nc2ccccn12 | 0.1 | -28.1 | -0.9 | -0.1 | 3.9 | 14.4
O=C(CCOc1ccccc1)Nc1ccc(S(=O)(=O)N2CCCC2)cc1 | -0.6 | 3.7 | 1.4 | -0.2 | -17.1 | -5.9
CCOC(=O)C1CCN(C(=O)c2cc3c(-c4ccc(OC)c(OC)c4)nn(C)c3s2)CC1 | -1.3 | -56.5 | 0.0 | 0.3 | 4.3 | 35.5*
COC(=O)c1ccccc1NC(=O)Cn1c(-c2nonc2N)nc2ccccc21 | -2.3 | 19.8 | -1.5 | -1.4 | 74.0* | 80.7*
CCn1cc(C(=O)NCC(=O)OC)c2cc(OC)c(OC)cc2c1=O | 0.5 | · | · | -0.3 | 2.3 | 4.4
O=C(OCn1nnc2ccccc2c1=O)C1COc2ccccc2O1 (configuration not stated) | -3.4 | -19.7 | 0.2 | 2.1 | 7.7 | -7.2
O=C(COC(=O)c1cccc(NC(=O)c2ccco2)c1)c1ccc(Br)cc1 | -2.0 | -2.3 | -1.0 | -0.1 | -3.7 | 7.0
COc1ccc(CNc2nc3ccccc3n2CCN2CCCCC2)c(OC)c1 | 0.6 | -24.6 | -2.3 | -0.2 | 43.8* | -2.4
CCn1c(COc2ccccc2C)nnc1SCC(=O)CC(=O)Nc1ccccc1 | 2.6 | 24.8 | -0.8 | 0.2 | 15.0 | 5.2
Cc1cccc(C(=O)NCCN2CCN(c3ccccc3)CC2)c1 | 52.0* | -4.6 | -1.2 | -0.1 | -277.5 | 3.2
CCCCN(C)CCNC(=O)Cn1ncc2c(=O)oc3ccc(C)cc3c21 | -0.9 | 1.1 | -0.2 | 10.3* | 0.9 | -10.3
O=C(NC1CCCCC1)C1CCCN1S(=O)(=O)c1cccc2nsnc12 (configuration not stated) | -2.1 | -14.0 | -0.2 | -1.0 | -5.8 | 10.2
Cc1cc(NC(=O)c2cc(S(=O)(=O)N3CCCCC3)ccc2C)n(-c2ccccn2)n1 | 1.4 | -3.9 | 0.6 | 0.1 | 11.0 | 21.9
CCN(CCNC(=O)C1CCN(c2nnc(-n3cccc3)s2)CC1)c1ccccc1 | -2.1 | -1.7 | 0.7 | 0.7 | -18.8 | -3.8
CCOC(=O)CSc1n[nH]c(-c2ccco2)n1 | -2.6 | -24.8 | -1.1 | -0.3 | 9.0 | 12.7
COc1cc(C)c(Cl)cc1S(=O)(=O)NCC1CCCO1 (configuration not stated) | 3.1 | -9.0 | -0.6 | 0.3 | 1.3 | -8.6
CCC(C)(C(=O)NC1CCCC1)N(Cc1cccs1)C(=O)Cc1cccs1 (configuration not stated) | 0.4 | · | · | -1.4 | 59.2* | 8.1
N=c1n(CCN2CCCCC2)c2ccccc2n1CC(O)COc1ccccc1 (configuration not stated) | -0.9 | -15.4 | -0.1 | 0.5 | 48.8* | -9.0
CCOC(=O)CSc1nnc([C@H](Cc2ccccc2)NC(=O)OC(C)(C)C)o1 | -0.2 | -6.4 | 0.0 | 0.4 | -17.2 | -9.4
